Drawing on ChEMBL document CHEMBL1177643, “Synthesis, DNA-binding ability and anticancer activity of benzothiazole/benzoxazole-pyrrolo[2,1-c][1,4]benzodiazepine conjugates” (Bioorg Med Chem, 2010), this text covers Activity, T/C and MTD for one molecule.

The subject of data set [1] is Mus musculus. Briefly: Toxicity in SCID mouse assessed as weight loss at 30 mg/kg, ip. It counts as organism-based. Set-up: dose 30 mg/kg, route intraperitoneal. Conditions: in vivo. The essentials:
(§1)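 HT29 xenograft-bearing scid mice dosed ip at 5 or 10 mg/kg on days 1, 5 and 9 (q4d), totalling 15 or 30 mg/kg. Vehicle-treated control group. Body weight, survival and signs of overt toxicity were recorded over the 35-day study.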

Data set [2] relates to HT-29. Briefly: Antitumor activity against human HT-29 cells xenografted in SCID mouse assessed as reduction tumor volume at 15 mg/kg, ip measured on day 5. Type of data set: functional. Conditions: route intraperitoneal. The method, boiled down:
(§2)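 HT29 xenografts in scid mice; dosing ip on days 1, 5 and 9 (q4d), 5 or 10 mg/kg per dose (total 15 or 30 mg/kg); vehicle control group. Tumour volume, body weight and toxicity followed for 35 days. Relative tumour volume = volume on given day / volume on day 1; T/C = mean RTV treated / mean RTV control.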
(Xenograft models place foreign cells or tissue in a host animal.)

The test system of data set [3] is Mus musculus. Briefly: Toxicity in SCID mouse assessed as mortality at 15 mg/kg, ip. Set-up: dose 15 mg/kg, route intraperitoneal. Type of data set: organism-based. Conditions: in vivo. The essentials: as §1
Data set [4] concerns A-375. Briefly: Cell cycle arrest in human A375 cells assessed as accumulation at G0 phase at 0.5 uM after 24 hrs using propidium iodide staining by flow cytometry. It counts as functional. The essentials:
(§3)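 A375 cells (5×10^5) grown 24 h, then exposed to compound 24 h (DMSO control). Trypsin–EDTA harvest, fixed in ice-cold 70% ethanol at 4 °C 30 min, RNase A 37 °C 30 min, propidium iodide staining. DNA content measured by flow cytometry on 20,000 events, gated as sub-G1/G0, G1, S and G2/M.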
Background: A flow cytometer gives signals particle by particle.

Data set [5] has as its system HT-29. Briefly: Antitumor activity against human HT-29 cells xenografted in SCID mouse assessed as reduction tumor volume at 15 mg/kg, ip measured on day 1. Type of data set: functional. Conditions: route intraperitoneal. The essentials: as §2
The subject of data set [6] is HT-29. Briefly: Antitumor activity against human HT-29 cells xenografted in SCID mouse assessed as reduction tumor volume at 15 mg/kg, ip measured on day 25. It counts as functional. Conditions: route intraperitoneal. The method, boiled down:
as §2

Data set [7] concerns HT-29. Briefly: Antitumor activity against human HT-29 cells xenografted in SCID mouse assessed as reduction tumor volume at 30 mg/kg, ip measured on day 25. It counts as functional. Conditions: route intraperitoneal. The essentials: as §2
Data set [8] deals with HT-29. Briefly: Antitumor activity against human HT-29 cells xenografted in SCID mouse assessed as reduction tumor volume at 30 mg/kg, ip measured on day 1. It counts as functional. Conditions: route intraperitoneal. The essentials:
as §2

Data set [9] relates to Mus musculus. Briefly: Toxicity in SCID mouse assessed as mortality at 50 mg/kg, ip. It counts as organism-based. Set-up: dose 50 mg/kg, route intraperitoneal. Conditions: in vivo.
Data set [10] concerns A-375. Briefly: Cell cycle arrest in human A375 cells assessed as accumulation at S phase at 0.5 uM after 24 hrs using propidium iodide staining by flow cytometry. Type of data set: functional. The method, boiled down:
as §3

The test system of data set [11] is HT-29. Briefly: Antitumor activity against human HT-29 cells xenografted in SCID mouse assessed as reduction tumor volume at 30 mg/kg, ip measured on day 35. It counts as functional. Conditions: route intraperitoneal. The method, boiled down:
as §2

In data set [12] the test system is A-375. Briefly: Cell cycle arrest in human A375 cells assessed as accumulation at G1 phase at 0.5 uM after 24 hrs using propidium iodide staining by flow cytometry. It counts as functional. The method, boiled down: as §3
Data set [13] relates to HT-29. Briefly: Antitumor activity against human HT-29 cells xenografted in SCID mouse assessed as reduction tumor volume at 30 mg/kg, ip measured on day 28. Type of data set: functional. Conditions: route intraperitoneal. The method, boiled down:
as §2

The subject of data set [14] is A-375. Briefly: Cell cycle arrest in human A375 cells assessed as accumulation at sub-G0 phase at 1 uM after 24 hrs using propidium iodide staining by flow cytometry. Type of data set: functional. The method, boiled down: as §3
The subject of data set [15] is HT-29. Briefly: Antitumor activity against human HT-29 cells xenografted in SCID mouse assessed as reduction tumor volume at 30 mg/kg, ip measured on day 5. Type of data set: functional. Conditions: route intraperitoneal. The essentials: as §2
Data set [16] deals with Mus musculus. Briefly: Toxicity in SCID mouse assessed as weight loss at 15 mg/kg, ip. Conditions: in vivo. It counts as organism-based. Also noted: dose 15 mg/kg, route intraperitoneal. The essentials:
as §1

The test system of data set [17] is A-375. Briefly: Cell cycle arrest in human A375 cells assessed as accumulation at G0/G1 phase at 0.5 uM after 24 hrs using propidium iodide staining by flow cytometry. Type of data set: functional. The essentials:
as §3

The test system of data set [18] is HT-29. Briefly: Antitumor activity against human HT-29 cells xenografted in SCID mouse assessed as reduction tumor volume at 30 mg/kg, ip measured on day 32. It counts as functional. Conditions: route intraperitoneal. The method, boiled down:
as §2

In data set [19] the test system is HT-29. Briefly: Antitumor activity against human HT-29 cells xenografted in SCID mouse assessed as reduction tumor volume at 15 mg/kg, ip measured on day 35. Type of data set: functional. Conditions: route intraperitoneal. The method, boiled down:
as §2

Data set [20] concerns HT-29. Briefly: Antitumor activity against human HT-29 cells xenografted in SCID mouse assessed as reduction tumor volume at 15 mg/kg, ip measured on day 28. Type of data set: functional. Conditions: route intraperitoneal. The essentials:
as §2

For data set [21], the system named is HT-29. Briefly: Antitumor activity against human HT-29 cells xenografted in SCID mouse assessed as reduction tumor volume at 15 mg/kg, ip measured on day 21. It counts as functional. Conditions: route intraperitoneal. The essentials:
as §2

Data set [22] deals with A-375. Briefly: Cell cycle arrest in human A375 cells assessed as accumulation at S phase at 1 uM after 24 hrs using propidium iodide staining by flow cytometry. It counts as functional. The method, boiled down: as §3
Data set [23] in a line: Toxicity in SCID mouse. It counts as organism-based. Conditions: in vivo.

Molecules are shown by their SMILES. “And” between values parts separate entries of the source, which are not always exact repeats. Equal entries are not always repeated.

With `COc1cc(-c2nc3ccccc3s2)ccc1OCCCCCOc1cc2c(cc1OC)C(=O)N1CCC[C@H]1C=N2`, the Activity result in the data set on Mus musculus [1] is “Non-toxic”; in the data set on Mus musculus [3], “Non-toxic”; with A-375 [4], 2.13%; with Mus musculus [9], “Non-toxic”; in the data set with A-375 [10] it was 64.95%; with A-375 [12], 64.95%. For the same molecule, the Activity is 2.7% in the data set on A-375 [14], “Non-toxic” in the data set with Mus musculus [16], 67.08% in the data set on A-375 [17] and 15.42% with A-375 [22]. Moreover, the T/C (usually the result in the treated group divided by that in the control group, in per cent) in the data set on HT-29 [2] was 0.65% and 0.62%; with HT-29 [5], 1%; with HT-29 [6] it was 0.72% and 0.2%; in the data set on HT-29 [7], 0.67%; in the data set on HT-29 [8], 1%; in the data set with HT-29 [11], 0.68%. The T/C in the data set on HT-29 [13] is 0.75%; with HT-29 [15], 0.85%; in the data set on HT-29 [18], 0.76%; with HT-29 [19] it was 0.82% and 0.14%; in the data set with HT-29 [20], 0.73% and 0.18%; in the data set on HT-29 [21], 0.65% and 0.2%. Besides, the MTD in [23] was less than 50 mg/kg.
